Active and inactive are the calls of the source. The calls are words filed in the database; no cut-off is given here.
Assays:
HOP-92 = assay: Growth inhibition of human HOP92 cells incubated for 48 hrs by sulforhodamine B assay; format: functional, cell-based
[1] = biological target: T1, Insulin-like growth factor 1 receptor (Homo sapiens, UniProt P08069); assay: Inhibition of IGF1R phosphorylation at Tyr1161 residue in human MCF7 cells at 1 uM after 1 hr by Hoechst 33258 staining based immunohistochemical analysis; format: cell-based
T1 sequence (P08069 31-736 limits assumed): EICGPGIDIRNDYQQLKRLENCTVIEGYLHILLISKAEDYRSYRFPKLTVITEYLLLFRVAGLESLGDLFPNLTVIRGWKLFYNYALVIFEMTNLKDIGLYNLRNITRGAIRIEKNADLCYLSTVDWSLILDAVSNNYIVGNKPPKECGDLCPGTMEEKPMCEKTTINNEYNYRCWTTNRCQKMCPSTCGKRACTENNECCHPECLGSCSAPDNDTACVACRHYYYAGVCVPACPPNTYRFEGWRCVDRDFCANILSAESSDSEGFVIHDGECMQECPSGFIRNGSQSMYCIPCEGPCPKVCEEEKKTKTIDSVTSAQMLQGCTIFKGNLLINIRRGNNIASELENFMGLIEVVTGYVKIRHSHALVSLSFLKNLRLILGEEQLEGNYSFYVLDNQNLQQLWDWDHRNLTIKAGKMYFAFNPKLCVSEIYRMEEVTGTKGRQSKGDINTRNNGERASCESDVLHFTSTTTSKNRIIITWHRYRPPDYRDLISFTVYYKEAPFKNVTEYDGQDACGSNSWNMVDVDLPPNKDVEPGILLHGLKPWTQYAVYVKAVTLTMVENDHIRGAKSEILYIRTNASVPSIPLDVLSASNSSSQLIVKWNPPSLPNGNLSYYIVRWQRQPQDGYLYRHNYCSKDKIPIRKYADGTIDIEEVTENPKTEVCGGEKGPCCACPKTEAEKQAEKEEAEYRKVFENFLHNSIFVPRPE
T1 sequence (P08069 741-1367 limits assumed): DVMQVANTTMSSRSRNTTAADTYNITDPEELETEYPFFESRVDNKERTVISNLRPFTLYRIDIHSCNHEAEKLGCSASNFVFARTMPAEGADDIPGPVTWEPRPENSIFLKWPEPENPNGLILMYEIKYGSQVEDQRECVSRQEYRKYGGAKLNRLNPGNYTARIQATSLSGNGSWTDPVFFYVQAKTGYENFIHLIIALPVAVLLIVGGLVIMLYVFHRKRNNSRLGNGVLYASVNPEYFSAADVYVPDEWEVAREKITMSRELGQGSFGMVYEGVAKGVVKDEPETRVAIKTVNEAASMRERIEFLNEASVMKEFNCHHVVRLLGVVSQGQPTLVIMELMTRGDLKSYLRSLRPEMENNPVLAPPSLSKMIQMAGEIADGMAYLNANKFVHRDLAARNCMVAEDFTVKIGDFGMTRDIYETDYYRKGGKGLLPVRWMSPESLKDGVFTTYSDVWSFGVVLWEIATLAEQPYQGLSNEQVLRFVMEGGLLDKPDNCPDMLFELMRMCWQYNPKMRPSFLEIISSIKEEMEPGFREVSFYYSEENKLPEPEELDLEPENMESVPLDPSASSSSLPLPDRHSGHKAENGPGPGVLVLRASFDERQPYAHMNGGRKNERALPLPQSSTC
Outline: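 MCF7 treated 1 h (test agent 1 μM; PI3K inhibitor 10 μM; 0.1% DMSO mock), fixed in 4% PFA 15 min, permeabilised/blocked, anti-p-IGF-1R Y1161 (1:200) overnight at 4 °C, Alexa 594 secondary 1 h, nuclei with Hoechst 33258 (1 μg/mL).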

[2] = biological target: T2, Aurora kinase A (Homo sapiens) (UniProt O14965); assay: Inhibition of human N-terminal GST/His6-tagged Aurora A (M1 to S403 residues) expressed in baculovirus infected sf9 cells at 1 uM using tetra(LRRLSLG) as substrate by filter binding assay
T2 sequence (whole entry): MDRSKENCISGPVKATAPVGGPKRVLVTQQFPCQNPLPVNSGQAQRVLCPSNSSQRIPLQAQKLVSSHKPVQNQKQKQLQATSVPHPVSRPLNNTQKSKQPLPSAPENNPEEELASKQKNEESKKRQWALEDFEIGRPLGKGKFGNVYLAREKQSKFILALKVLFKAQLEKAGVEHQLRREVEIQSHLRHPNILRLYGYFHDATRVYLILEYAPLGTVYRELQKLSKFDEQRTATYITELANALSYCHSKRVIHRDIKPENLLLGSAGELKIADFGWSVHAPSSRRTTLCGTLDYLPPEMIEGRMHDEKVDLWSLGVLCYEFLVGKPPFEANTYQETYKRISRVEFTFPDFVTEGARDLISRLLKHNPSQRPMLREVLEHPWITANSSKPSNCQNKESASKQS
Outline: (§1)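 Single-point profiling at 1 μM in a 22-kinase panel, performed externally by ProQinase; activity read as residual percent of control.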

SF-539 = assay: Growth inhibition of human SF539 cells incubated for 48 hrs by sulforhodamine B assay; format: functional, cell-based
NCI/ADR-RES = assay: Growth inhibition of human NCI/ADR-RES cells incubated for 48 hrs by sulforhodamine B assay; format: functional, cell-based
[3] = biological target: T1, Insulin-like growth factor 1 receptor; assay: Inhibition of IGF1R in human MDA-MB-231 cells assessed as reduction in Akt phosphorylation at Ser473 residue after 24 hrs by immunoblot analysis; format: cell-based
Outline: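 Cells in their medium with 10% FBS exposed to rising concentrations for 24 h; whole-cell lysates immunoblotted for p-Akt (S473) and total Akt; PI3K inhibitor at 10 μM as positive control.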

RXF 393 = assay: Growth inhibition of human RXF393 cells incubated for 48 hrs by sulforhodamine B assay; format: functional, cell-based
HCT-15 = assay: Growth inhibition of human HCT15 cells incubated for 48 hrs by sulforhodamine B assay; format: functional, cell-based
NCI-H460 = assay: Growth inhibition of human NCI-H460 cells incubated for 48 hrs by sulforhodamine B assay; format: functional, cell-based
A549 = assay: Growth inhibition of human A549/ATCC cells incubated for 48 hrs by sulforhodamine B assay; format: functional, cell-based
M14 = assay: Growth inhibition of human M14 cells incubated for 48 hrs by sulforhodamine B assay; format: functional, cell-based
COLO 205 = assay: Growth inhibition of human COLO205 cells incubated for 48 hrs by sulforhodamine B assay; format: functional, cell-based
TK-10 = assay: Growth inhibition of human TK10 cells incubated for 48 hrs by sulforhodamine B assay; format: functional, cell-based
Outline: (§2)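 NCI-60 panel growth inhibition, run by the U.S. National Cancer Institute; GI50 values are means of two test series.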

ACHN = assay: Growth inhibition of human ACHN cells incubated for 48 hrs by sulforhodamine B assay; format: functional, cell-based
SK-OV-3 = assay: Growth inhibition of human SKOV3 cells incubated for 48 hrs by sulforhodamine B assay; format: functional, cell-based
SN12C = assay: Growth inhibition of human SN12C cells incubated for 48 hrs by sulforhodamine B assay; format: functional, cell-based
SW-620 = assay: Growth inhibition of human SW620 cells incubated for 48 hrs by sulforhodamine B assay; format: functional, cell-based; outline: as §2
NCI-H226 = assay: Growth inhibition of human NCI-H226 cells incubated for 48 hrs by sulforhodamine B assay; format: functional, cell-based
IGROV-1 = assay: Growth inhibition of human IGROV1 cells incubated for 48 hrs by sulforhodamine B assay; format: functional, cell-based
[4] = biological target: T3, Aurora kinase C (Homo sapiens) (UniProt Q9UQB9); assay: Inhibition of human N-terminal GST-tagged Aurora B (M1 to S27 residues) expressed in sf9 cells at 1 uM using CDC25C-derived peptide as substrate by filter binding assay; outline: as §1
T3 sequence (whole entry): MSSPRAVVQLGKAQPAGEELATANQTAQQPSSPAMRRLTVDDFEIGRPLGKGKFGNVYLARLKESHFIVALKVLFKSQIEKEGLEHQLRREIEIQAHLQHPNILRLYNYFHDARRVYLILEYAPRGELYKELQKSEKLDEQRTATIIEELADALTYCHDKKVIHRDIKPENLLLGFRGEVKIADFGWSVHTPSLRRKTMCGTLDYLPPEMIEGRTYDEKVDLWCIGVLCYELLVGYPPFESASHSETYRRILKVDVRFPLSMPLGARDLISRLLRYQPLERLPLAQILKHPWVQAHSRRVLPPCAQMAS

PC-3 = assay: Growth inhibition of human PC3 cells incubated for 48 hrs by sulforhodamine B assay; format: functional, cell-based
NCI-H23 = assay: Growth inhibition of human NCI-H23 cells incubated for 48 hrs by sulforhodamine B assay; format: functional, cell-based
786-0 = assay: Growth inhibition of human 786-0 cells incubated for 48 hrs by sulforhodamine B assay; format: functional, cell-based
[5] = biological target: Fibroblast growth factor receptor 1 (Homo sapiens) (UniProt P11362); assay: Inhibition of human N-terminal GST/His6-tagged FGFR1 (G400 to R820 residues) expressed in baculovirus infected sf9 cells at 1 uM using Poly(Glu,Tyr)4:1 as substrate by filter binding assay; outline: as §1
Chain of Fibroblast growth factor receptor 1 (Homo sapiens) (P11362 22-822 limits assumed): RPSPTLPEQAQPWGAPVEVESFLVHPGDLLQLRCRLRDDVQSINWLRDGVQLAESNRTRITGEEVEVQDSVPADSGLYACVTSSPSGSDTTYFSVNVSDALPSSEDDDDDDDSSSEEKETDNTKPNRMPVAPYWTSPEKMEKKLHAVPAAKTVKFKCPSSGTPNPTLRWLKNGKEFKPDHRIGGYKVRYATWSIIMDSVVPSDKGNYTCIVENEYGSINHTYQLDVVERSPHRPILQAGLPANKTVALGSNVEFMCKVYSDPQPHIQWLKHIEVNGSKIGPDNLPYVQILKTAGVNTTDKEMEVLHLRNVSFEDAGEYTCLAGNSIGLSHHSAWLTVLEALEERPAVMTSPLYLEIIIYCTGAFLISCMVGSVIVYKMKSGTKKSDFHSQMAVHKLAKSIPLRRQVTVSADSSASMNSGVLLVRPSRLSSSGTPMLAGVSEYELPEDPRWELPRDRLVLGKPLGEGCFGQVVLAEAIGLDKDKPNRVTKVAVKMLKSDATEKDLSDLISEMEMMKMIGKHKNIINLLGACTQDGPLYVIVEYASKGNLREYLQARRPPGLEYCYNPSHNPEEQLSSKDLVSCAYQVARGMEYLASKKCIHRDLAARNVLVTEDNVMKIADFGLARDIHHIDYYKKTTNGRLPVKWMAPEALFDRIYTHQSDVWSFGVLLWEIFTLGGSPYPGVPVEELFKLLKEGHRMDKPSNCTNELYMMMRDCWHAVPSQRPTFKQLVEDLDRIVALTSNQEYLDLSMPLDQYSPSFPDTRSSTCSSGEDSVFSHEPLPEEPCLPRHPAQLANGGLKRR

UACC-257 = assay: Growth inhibition of human UACC257 cells incubated for 48 hrs by sulforhodamine B assay; format: functional, cell-based; outline: as §2
MCF7 = assay: Induction of apoptosis in human MCF7 cells at 0.5 uM after 24 hrs by Annexin V-FITC/propidium iodide staining based FACS analysis; format: functional, cell-based
Outline: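 MCF7 grown 24 h in DMEM/10% FBS/1% PS, exposed 24 h, pelleted, stained with FITC-annexin V in HEPES binding buffer (pH 7.4, 1.8 mM CaCl2) 15 min dark at rt, then PI 10 min, analysed by flow cytometry; bortezomib positive control.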

SNB-75 = assay: Growth inhibition of human SNB75 cells incubated for 48 hrs by sulforhodamine B assay; format: functional, cell-based
UACC-62 = assay: Growth inhibition of human UACC62 cells incubated for 48 hrs by sulforhodamine B assay; format: functional, cell-based; outline: as §2
SR = assay: Growth inhibition of human SR cells incubated for 48 hrs by sulforhodamine B assay; format: functional, cell-based; outline: as §2
MDA-MB-468 = assay: Growth inhibition of human MDA-MB-468 cells incubated for 48 hrs by sulforhodamine B assay; format: functional, cell-based

Structure (SMILES): CN1CCN(CCO/N=C2/C(=C3/C(=O)Nc4ccccc43)Nc3ccccc32)CC1
- growth inhibition (GI) (HOP-92): Active
- inhibition [1]: Active
- inhibition [2]: inactive
- growth inhibition (GI) (SF-539): Active
- growth inhibition (GI) (NCI/ADR-RES): Active
- inhibition [3]: Dose-dependent effect
- growth inhibition (GI) (RXF 393): Active
- growth inhibition (GI) (HCT-15): Active
- growth inhibition (GI) (NCI-H460): Active
- growth inhibition (GI) (A549): Active
- growth inhibition (GI) (M14): Active
- growth inhibition (GI) (COLO 205): Active
- growth inhibition (GI) (TK-10): Active
- growth inhibition (GI) (ACHN): Active
- growth inhibition (GI) (SK-OV-3): Active
- growth inhibition (GI) (SN12C): Active
- growth inhibition (GI) (SW-620): Active
- growth inhibition (GI) (NCI-H226): Active
- growth inhibition (GI) (IGROV-1): Active
- inhibition [4]: inactive
- growth inhibition (GI) (PC-3): Active
- growth inhibition (GI) (NCI-H23): Active
- growth inhibition (GI) (786-0): Active
- inhibition [5]: inactive
- growth inhibition (GI) (UACC-257): Active
- Activity (MCF7): Active
- growth inhibition (GI) (SNB-75): Active
- growth inhibition (GI) (UACC-62): Active
- growth inhibition (GI) (SR): Active
- growth inhibition (GI) (MDA-MB-468): Active
